Test results reported in ChEMBL document CHEMBL2057149 (J Med Chem, 2012).
Active and inactive are the calls of the source. The calls are words filed in the database; no cut-off is given here.

Key:
HMVEC [1] = assay: Antiangiogenic activity in FGF1-stimulated HMVEC cells after 72 hrs by CellTiter assay; assay type: functional, cell-based; details: Homo sapiens
HUVEC [2] = assay: Antiangiogenic activity in HUVEC cells assessed as inhibition of tube formation at 10 uM after 18 hrs by matrigel assay; assay type: functional; details: Homo sapiens
In short: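 HUVECs (passage 4 or 5, 70–80% confluent) suspended at 4 × 10⁵/mL in EGM2 with all supplements except heparin, mixed 1:1 with compound (final 10, 50 or 100 μM) in triplicate. Plated on growth factor-reduced Matrigel for 18 h. Branching nodes joining ≥3 tubules counted manually by phase-contrast microscopy. Reported as % inhibition versus untreated cells.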

HUVEC [3] = assay: Antiangiogenic activity in FGF2-stimulated HUVEC cells after 72 hrs by CellTiter assay; assay type: functional, cell-based; details: Homo sapiens
[4] = target: Vascular endothelial growth factor A (Homo sapiens) (UniProt P15692); assay: Binding affinity to VEGF by surface plasmon resonance assay
HMVEC [5] = assay: Antiangiogenic activity in VEGF-stimulated HMVEC cells after 72 hrs by CellTiter assay; assay type: functional, cell-based; details: Homo sapiens
HMVEC [6] = assay: Antiangiogenic activity in FGF2-stimulated HMVEC cells after 72 hrs by CellTiter assay; assay type: functional, cell-based; details: Homo sapiens
Plasma [7] = assay: Anticoagulant activity in pooled human plasma assessed as activated partial thromboplastin time at 0.1 mg/ml; assay type: ADME, cell-free
In short: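 APTT of pooled normal human plasma measured with compound at 0–100 μg/mL in PBS on a ball coagulameter, using unfractionated heparin as the reference. Normal range 26–36 s; coefficient of variation 2% at 36 s and 5–7% at 90 s or above. Values are the mean of two determinations.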

Plasma [8] = assay: Anticoagulant activity in pooled human plasma assessed as prolongation of the recalcification time at 0.1 mg/ml by Heptest assay; assay type: ADME, cell-free
In short: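 Heptest clotting time in pooled normal human plasma; normal range 13–20 s. Values are the mean of two determinations.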

[9] = target: Fibroblast growth factor 1 (Homo sapiens, UniProt P05230); assay: Binding affinity to FGF-1 by surface plasmon resonance assay
In short: (§1)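 Solution-affinity SPR on heparin-coated CM4 chips. FGF-1 measured in HBS-EP (10 mM HEPES pH 7.4, 150 mM NaCl, 3.0 mM EDTA, 0.005% polysorbate 20); FGF-2 measured in HBS-EP with 300 mM NaCl. Kd is the average of at least duplicate measurements ± SD.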

[10] = target: Fibroblast growth factor 2 (Homo sapiens, UniProt P09038); assay: Binding affinity to FGF-2 by surface plasmon resonance assay; in short: as §1
HUVEC [11] = assay: Antiangiogenic activity in FGF1-stimulated HUVEC cells after 72 hrs by CellTiter assay; assay type: functional, cell-based; details: Homo sapiens
HUVEC [12] = assay: Antiangiogenic activity in VEGF-stimulated HUVEC cells after 72 hrs by CellTiter assay; assay type: functional, cell-based; details: Homo sapiens
Heparanase = target: T1, Heparanase (Homo sapiens, UniProt Q9Y251); assay: Inhibition of human recombinant heparanase after 2 to 24 hrs by WST1 dye based fondaparinux assay
T1 sequence (Q9Y251 whole entry): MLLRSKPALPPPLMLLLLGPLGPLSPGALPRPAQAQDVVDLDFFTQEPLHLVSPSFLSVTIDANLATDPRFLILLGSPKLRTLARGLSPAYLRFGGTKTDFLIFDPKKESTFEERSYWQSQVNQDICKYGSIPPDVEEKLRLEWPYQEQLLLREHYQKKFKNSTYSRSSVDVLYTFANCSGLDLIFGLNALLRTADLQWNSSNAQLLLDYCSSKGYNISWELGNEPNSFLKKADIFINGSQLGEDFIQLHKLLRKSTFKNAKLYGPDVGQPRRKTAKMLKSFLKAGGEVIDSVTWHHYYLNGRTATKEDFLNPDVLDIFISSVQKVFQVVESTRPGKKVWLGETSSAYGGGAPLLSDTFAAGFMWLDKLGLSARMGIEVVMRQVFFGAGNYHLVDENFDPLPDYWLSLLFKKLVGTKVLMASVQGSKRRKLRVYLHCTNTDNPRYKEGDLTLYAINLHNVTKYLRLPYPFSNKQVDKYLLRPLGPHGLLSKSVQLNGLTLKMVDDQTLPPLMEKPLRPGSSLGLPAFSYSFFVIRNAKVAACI

Fibroblast growth factor 1, sequence (P05230 whole entry): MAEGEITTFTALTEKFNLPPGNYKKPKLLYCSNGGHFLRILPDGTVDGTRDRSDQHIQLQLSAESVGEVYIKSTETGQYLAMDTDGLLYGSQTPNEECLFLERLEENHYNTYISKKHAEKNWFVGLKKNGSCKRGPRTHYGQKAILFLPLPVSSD
Fibroblast growth factor 2, sequence (P09038 143-288 limits assumed): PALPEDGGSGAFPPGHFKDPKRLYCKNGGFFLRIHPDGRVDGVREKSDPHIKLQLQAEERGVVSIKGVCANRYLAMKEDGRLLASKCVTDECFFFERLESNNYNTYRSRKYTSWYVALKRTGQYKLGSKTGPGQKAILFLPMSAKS

SMILES | Activity (HMVEC [1]) | inhibition at 10 µM (HUVEC [2]) | IC50 (HUVEC [3]) | Kd [4] | Activity (HMVEC [5]) | Activity (HMVEC [6]) | APTT (Plasma [7]) | Time (Plasma [8]) | Kd [9] | Kd [10] | IC50 (HUVEC [11]) | IC50 (HUVEC [12]) | Ki (Heparanase)
CCCCCCCCCCCCCCCCCC(=O)NCCCO[C@@H]1O[C@H](COS(=O)(=O)[O-])[C@@H](O[C@H]2O[C@H](COS(=O)(=O)[O-])[C@@H](O[C@H]3O[C@H](COS(=O)(=O)[O-])[C@@H](O[C@H]4O[C@H](COS(=O)(=O)[O-])[C@@H](OS(=O)(=O)[O-])[C@H](OS(=O)(=O)[O-])[C@H]4OS(=O)(=O)[O-])[C@H](OS(=O)(=O)[O-])[C@H]3OS(=O)(=O)[O-])[C@H](OS(=O)(=O)[O-])[C@H]2OS(=O)(=O)[O-])[C@H](OS(=O)(=O)[O-])[C@H]1OS(=O)(=O)[O-].[Na+].[Na+].[Na+].[Na+].[Na+].[Na+].[Na+].[Na+].[Na+].[Na+].[Na+].[Na+].[Na+] | Active | > 80% | 800 nM | 14 nM | Active | Active | 65.8 s | 32.2 s | – | – | – | – | –
CC(C)CCC[C@@H](C)[C@H]1CC[C@H]2[C@@H]3CC[C@H]4C[C@@H](OCc5cn(CCCO[C@H]6O[C@H](COS(=O)(=O)[O-])[C@@H](OS(=O)(=O)[O-])[C@H](OS(=O)(=O)[O-])[C@@H]6O[C@H]6O[C@H](COS(=O)(=O)[O-])[C@@H](OS(=O)(=O)[O-])[C@H](O[C@H]7O[C@H](COS(=O)(=O)[O-])[C@@H](OS(=O)(=O)[O-])[C@H](OS(=O)(=O)[O-])[C@@H]7OS(=O)(=O)[O-])[C@@H]6OS(=O)(=O)[O-])nn5)CC[C@]4(C)[C@H]3CC[C@]12C.[Na+].[Na+].[Na+].[Na+].[Na+].[Na+].[Na+].[Na+].[Na+].[Na+] | Active | – | 1700 nM | 460 nM | Active | Active | 73.3 s | 33.1 s | 22.6 nM | 480 nM | 3800 nM | 2100 nM | 8.5 nM
CC(C)CCC[C@@H](C)[C@H]1CC[C@H]2[C@@H]3CC[C@H]4C[C@@H](OCc5cn([C@@H]6O[C@H](COS(=O)(=O)[O-])[C@@H](O[C@H]7O[C@H](COS(=O)(=O)[O-])[C@@H](O[C@H]8O[C@H](COS(=O)(=O)[O-])[C@@H](OS(=O)(=O)[O-])[C@H](OS(=O)(=O)[O-])[C@H]8OS(=O)(=O)[O-])[C@H](OS(=O)(=O)[O-])[C@H]7OS(=O)(=O)[O-])[C@H](OS(=O)(=O)[O-])[C@H]6OS(=O)(=O)[O-])nn5)CC[C@]4(C)[C@H]3CC[C@]12C.[Na+].[Na+].[Na+].[Na+].[Na+].[Na+].[Na+].[Na+].[Na+].[Na+] | Active | – | 1200 nM | 790 nM | Active | Active | 61.2 s | 30.2 s | 50 nM | 610 nM | 2100 nM | 1800 nM | 16 nM
CC(C)CCC[C@@H](C)[C@H]1CC[C@H]2[C@@H]3CC[C@H]4C[C@@H](OCc5cn(CCCO[C@H]6O[C@H](COS(=O)(=O)[O-])[C@@H](OS(=O)(=O)[O-])[C@H](O[C@H]7O[C@H](COS(=O)(=O)[O-])[C@@H](OS(=O)(=O)[O-])[C@H](O[C@H]8O[C@H](COS(=O)(=O)[O-])[C@@H](OS(=O)(=O)[O-])[C@H](OS(=O)(=O)[O-])[C@@H]8OS(=O)(=O)[O-])[C@@H]7OS(=O)(=O)[O-])[C@@H]6OS(=O)(=O)[O-])nn5)CC[C@]4(C)[C@H]3CC[C@]12C.[Na+].[Na+].[Na+].[Na+].[Na+].[Na+].[Na+].[Na+].[Na+].[Na+] | Active | – | 1200 nM | 260 nM | Active | Active | 71.4 s | 26.4 s | 14.3 nM | 474 nM | 2610 nM | 1400 nM | 8.4 nM
CC(C)CCC[C@@H](C)[C@H]1CC[C@H]2[C@@H]3CC[C@H]4C[C@@H](O[C@@H]5O[C@H](COS(=O)(=O)[O-])[C@@H](O[C@H]6O[C@H](COS(=O)(=O)[O-])[C@@H](O[C@H]7O[C@H](COS(=O)(=O)[O-])[C@@H](OS(=O)(=O)[O-])[C@H](OS(=O)(=O)[O-])[C@H]7OS(=O)(=O)[O-])[C@H](OS(=O)(=O)[O-])[C@H]6OS(=O)(=O)[O-])[C@H](OS(=O)(=O)[O-])[C@H]5OS(=O)(=O)[O-])CC[C@]4(C)[C@H]3CC[C@]12C.[Na+].[Na+].[Na+].[Na+].[Na+].[Na+].[Na+].[Na+].[Na+].[Na+] | Active | – | 2300 nM | 190 nM | Active | Active | 51.6 s | 29.2 s | 24.8 nM | 547 nM | 2500 nM | 1600 nM | 9.1 nM
CC(C)CCC[C@@H](C)[C@H]1CC[C@H]2[C@@H]3CC[C@H]4C[C@@H](O[C@H]5O[C@H](COS(=O)(=O)[O-])[C@@H](OS(=O)(=O)[O-])[C@H](OS(=O)(=O)[O-])[C@@H]5O[C@H]5O[C@H](COS(=O)(=O)[O-])[C@@H](OS(=O)(=O)[O-])[C@H](O[C@H]6O[C@H](COS(=O)(=O)[O-])[C@@H](OS(=O)(=O)[O-])[C@H](OS(=O)(=O)[O-])[C@@H]6OS(=O)(=O)[O-])[C@@H]5OS(=O)(=O)[O-])CC[C@]4(C)[C@H]3CC[C@]12C.[Na+].[Na+].[Na+].[Na+].[Na+].[Na+].[Na+].[Na+].[Na+].[Na+] | Active | – | 2270 nM | 319 nM | Active | Active | 50.7 s | 27.3 s | 18.5 nM | 631 nM | 4400 nM | 1000 nM | 6.4 nM
CC(C)CCC[C@@H](C)[C@H]1CC[C@H]2[C@@H]3CC[C@H]4C[C@@H](O[C@H]5O[C@H](COS(=O)(=O)[O-])[C@@H](OS(=O)(=O)[O-])[C@H](O[C@H]6O[C@H](COS(=O)(=O)[O-])[C@@H](OS(=O)(=O)[O-])[C@H](O[C@H]7O[C@H](COS(=O)(=O)[O-])[C@@H](OS(=O)(=O)[O-])[C@H](OS(=O)(=O)[O-])[C@@H]7OS(=O)(=O)[O-])[C@@H]6OS(=O)(=O)[O-])[C@@H]5OS(=O)(=O)[O-])CC[C@]4(C)[C@H]3CC[C@]12C.[Na+].[Na+].[Na+].[Na+].[Na+].[Na+].[Na+].[Na+].[Na+].[Na+] | Active | – | 1800 nM | 90 nM | Active | Active | 58.5 s | 24.2 s | 16 nM | 490 nM | 2500 nM | 1700 nM | 10.5 nM
